Laboratory results reported in ChEMBL document CHEMBL4118097, “Selective Inhibitors of Dual Leucine Zipper Kinase (DLK, MAP3K12) with Activity in a Model of Alzheimer's Disease” (J Med Chem, 2017).
pIC50: −log10 of the molar value.

Experiments:
[1] = target: Wee1-like protein kinase (Homo sapiens) (UniProt P30291); assay: Inhibition of recombinant N-terminal full length GST-tagged human WEE1 expressed in baculovirus expression system at 1 uM by FRET assay relative to control
Method in brief: (§1)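 Single-concentration screen at 1 μM in Life Technologies SelectScreen, across a 220-kinase panel. Z′-LYTE format measures phosphorylation of a labeled peptide by FRET. Results are reported as percent inhibition.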

[2] = species: Homo sapiens; assay: Binding affinity to KATP (unknown origin) receptor at 10 uM relative to control
Method in brief: (§2)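 Broad radioligand-binding and enzyme screening panel covering 42 targets (biogenic amine and neuropeptide receptors, ion channels, neurotransmitter transporters, acetylcholinesterase). Single test concentration of 10 μM. Results expressed as binding relative to control, with a hit defined as >50% of control.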

[3] = target: Calcium/calmodulin-dependent protein kinase type 1D (Homo sapiens) (UniProt Q8IU85); assay: Inhibition of CaMK1delta (unknown origin) at 1 uM by FRET assay relative to control
Calcium/calmodulin-dependent protein kinase type 1D (Homo sapiens), sequence (Q8IU85 whole entry, looked up): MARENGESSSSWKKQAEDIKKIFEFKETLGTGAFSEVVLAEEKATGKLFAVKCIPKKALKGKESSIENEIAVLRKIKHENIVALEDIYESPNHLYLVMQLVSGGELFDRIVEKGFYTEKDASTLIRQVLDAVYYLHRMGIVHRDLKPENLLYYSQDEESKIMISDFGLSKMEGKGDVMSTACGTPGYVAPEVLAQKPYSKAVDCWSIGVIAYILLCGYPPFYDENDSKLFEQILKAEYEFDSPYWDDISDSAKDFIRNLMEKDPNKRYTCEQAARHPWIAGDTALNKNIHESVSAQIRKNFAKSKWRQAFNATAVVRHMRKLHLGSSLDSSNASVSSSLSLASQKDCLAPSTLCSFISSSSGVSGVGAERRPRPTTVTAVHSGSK

[4] = target: Mitogen-activated protein kinase kinase kinase 9 (Homo sapiens, UniProt P80192); assay: Inhibition of recombinant human GST-tagged MLK1 expressed in baculovirus expression system by FRET assay
[5] = target: Calcium/calmodulin-dependent protein kinase type II subunit beta (Homo sapiens) (UniProt Q13554); assay: Inhibition of recombinant full length His-tagged human CaMK2beta expressed in baculovirus expression system at 1 uM by FRET assay relative to control
[6] = target: Tyrosine-protein kinase CSK (Homo sapiens) (UniProt P41240); assay: Inhibition of full length recombinant His-tagged human CSK cytoplasmic domain expressed in Escherichia coli at 1 uM by FRET assay relative to control
[7] = target: Tyrosine-protein kinase Fgr (Homo sapiens) (UniProt P09769); assay: Inhibition of recombinant full length His-tagged human FGR expressed in baculovirus expression system at 1 uM by FRET assay relative to control
Tyrosine-protein kinase Fgr (Homo sapiens), sequence (P09769 2-529 limits assumed): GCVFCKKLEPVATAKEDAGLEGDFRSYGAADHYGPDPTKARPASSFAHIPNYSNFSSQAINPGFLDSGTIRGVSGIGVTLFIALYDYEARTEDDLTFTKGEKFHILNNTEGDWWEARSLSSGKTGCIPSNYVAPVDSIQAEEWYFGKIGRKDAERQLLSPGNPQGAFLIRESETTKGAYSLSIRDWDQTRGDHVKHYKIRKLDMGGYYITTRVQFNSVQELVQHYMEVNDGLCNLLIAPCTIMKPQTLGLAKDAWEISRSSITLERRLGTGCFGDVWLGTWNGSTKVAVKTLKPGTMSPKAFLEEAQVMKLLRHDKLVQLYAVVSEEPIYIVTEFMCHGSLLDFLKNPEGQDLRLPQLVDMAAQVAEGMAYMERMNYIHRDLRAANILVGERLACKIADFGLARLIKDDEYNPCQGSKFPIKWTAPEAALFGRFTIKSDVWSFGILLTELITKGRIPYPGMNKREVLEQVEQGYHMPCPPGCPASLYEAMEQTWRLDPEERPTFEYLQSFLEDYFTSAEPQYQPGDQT

[8] = target: SRSF protein kinase 3 (Homo sapiens) (UniProt Q9UPE1); assay: Inhibition of recombinant full length N-terminal GST-tagged human MSSK1 expressed in baculovirus at 1 uM by FRET assay relative to control
[9] = target: Receptor-interacting serine/threonine-protein kinase 2 (Homo sapiens) (UniProt O43353); assay: Inhibition of recombinant His-tagged human RIPK2 catalytic domain (1 to 299 residues) expressed in baculovirus expression system at 1 uM by FRET assay relative to control; method in brief: as §1
[10] = target: Casein kinase I isoform alpha (Homo sapiens) (UniProt P48729); assay: Inhibition of CK1alpha1 (unknown origin) at 1 uM by FRET assay relative to control
[11] = target: Focal adhesion kinase 1 (Homo sapiens) (UniProt Q05397); assay: Inhibition of recombinant full length GST-tagged human FAK expressed in baculovirus expression system at 1 uM by FRET assay relative to control; method in brief: as §1
[12] = target: Serine/threonine-protein kinase 33 (Homo sapiens) (UniProt Q9BYT3); assay: Inhibition of recombinant full length His-tagged human STK33 expressed in baculovirus expression system at 1 uM by FRET assay relative to control
[13] = target: Serine/threonine-protein kinase TBK1 (Homo sapiens) (UniProt Q9UHD2); assay: Inhibition of recombinant full length GST-tagged human TBK1 expressed in insect cells at 1 uM by FRET assay relative to control; method in brief: as §1
Serine/threonine-protein kinase TBK1 (Homo sapiens), sequence (Q9UHD2 whole entry): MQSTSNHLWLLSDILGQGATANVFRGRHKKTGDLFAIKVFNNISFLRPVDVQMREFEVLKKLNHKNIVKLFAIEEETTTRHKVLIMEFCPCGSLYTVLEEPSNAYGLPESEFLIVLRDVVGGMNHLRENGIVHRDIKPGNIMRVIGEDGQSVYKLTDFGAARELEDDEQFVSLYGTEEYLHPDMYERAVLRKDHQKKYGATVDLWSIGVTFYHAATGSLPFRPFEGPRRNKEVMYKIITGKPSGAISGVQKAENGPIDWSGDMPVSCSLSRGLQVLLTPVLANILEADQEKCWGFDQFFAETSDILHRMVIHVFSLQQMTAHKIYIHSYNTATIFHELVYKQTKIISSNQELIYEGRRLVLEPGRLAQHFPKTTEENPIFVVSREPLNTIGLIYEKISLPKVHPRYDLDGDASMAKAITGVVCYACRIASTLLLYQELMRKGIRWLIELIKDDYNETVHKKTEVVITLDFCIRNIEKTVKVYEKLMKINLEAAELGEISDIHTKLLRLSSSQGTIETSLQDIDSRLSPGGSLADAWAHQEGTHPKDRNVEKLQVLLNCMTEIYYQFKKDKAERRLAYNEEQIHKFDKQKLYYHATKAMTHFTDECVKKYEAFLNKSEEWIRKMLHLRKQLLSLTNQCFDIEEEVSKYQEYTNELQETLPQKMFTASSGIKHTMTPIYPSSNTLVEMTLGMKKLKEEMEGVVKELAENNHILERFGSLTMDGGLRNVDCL

[14] = target: Serine/threonine-protein kinase 24 (Homo sapiens) (UniProt Q9Y6E0); assay: Inhibition of recombinant full length GST-tagged human MST3 expressed in baculovirus at 1 uM by FRET assay relative to control; method in brief: as §1
[15] = target: Activin receptor type-1B (Homo sapiens) (UniProt P36896); assay: Inhibition of recombinant GST-tagged human ACVR1B catalytic domain (150 to 505 residues) expressed in baculovirus expression system at 1 uM by FRET assay relative to control
Activin receptor type-1B (Homo sapiens), sequence (P36896 whole entry, the tested form may be a part): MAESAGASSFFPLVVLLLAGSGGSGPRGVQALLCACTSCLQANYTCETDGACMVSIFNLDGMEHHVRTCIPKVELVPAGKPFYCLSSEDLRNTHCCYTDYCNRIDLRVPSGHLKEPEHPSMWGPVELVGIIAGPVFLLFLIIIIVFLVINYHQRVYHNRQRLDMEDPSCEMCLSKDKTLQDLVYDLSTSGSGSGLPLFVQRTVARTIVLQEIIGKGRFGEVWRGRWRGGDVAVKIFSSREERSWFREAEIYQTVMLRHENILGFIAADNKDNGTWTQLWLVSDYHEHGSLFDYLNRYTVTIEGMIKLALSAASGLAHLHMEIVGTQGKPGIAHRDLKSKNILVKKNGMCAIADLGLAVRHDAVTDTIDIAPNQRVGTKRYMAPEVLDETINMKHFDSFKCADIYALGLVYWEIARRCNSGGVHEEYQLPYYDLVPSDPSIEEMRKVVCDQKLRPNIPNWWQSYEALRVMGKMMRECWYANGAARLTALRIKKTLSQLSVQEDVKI

[16] = target: High affinity nerve growth factor receptor (Homo sapiens, UniProt P04629); assay: Inhibition of recombinant His-tagged human TrkA cytoplasmic domain (441 to 796 residues) expressed in baculovirus expression system by FRET assay
[17] = target: Sodium-dependent serotonin transporter (Homo sapiens) (UniProt P31645); assay: Binding affinity to 5HT transporter (unknown origin) at 10 uM relative to control; method in brief: as §2
[18] = target: Serine/threonine-protein kinase SIK2 (Homo sapiens) (UniProt Q9H0K1); assay: Inhibition of SIK2 (unknown origin) at 1 uM by FRET assay relative to control
[19] = target: Tyrosine-protein kinase JAK3 (Homo sapiens) (UniProt P52333); assay: Inhibition of recombinant GST-tagged human JAK3 catalytic domain (781 to 1124 residues) expressed in baculovirus expression system at 1 uM by FRET relative to control
Method in brief: (§3)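 Single-point screen at 1 μM compound in a 220-kinase panel run by Life Technologies (SelectScreen). Z′-LYTE format: phosphorylation of a labeled peptide substrate read by FRET. Values are reported as percent inhibition.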

[20] = target: Leucine-rich repeat serine/threonine-protein kinase 2 (Homo sapiens) (UniProt Q5S007); assay: Inhibition of recombinant GST-tagged human LRRK2 catalytic domain (970 to 2527 residues) expressed in baculovirus expression system at 1 uM by FRET assay relative to control; method in brief: as §3
[21] = target: Ephrin type-A receptor 1 (Homo sapiens) (UniProt P21709); assay: Inhibition of recombinant GST-tagged human EphA1 cytoplasmic domain expressed in baculovirus expression system at 1 uM by FRET assay relative to control; method in brief: as §3
[22] = target: Peroxisome proliferator-activated receptor delta (Homo sapiens) (UniProt Q03181); assay: Binding affinity to recombinant human PPARdelta at 10 uM relative to control; method in brief: as §2
Peroxisome proliferator-activated receptor delta (Homo sapiens), sequence (Q03181 whole entry, the tested form may be a part): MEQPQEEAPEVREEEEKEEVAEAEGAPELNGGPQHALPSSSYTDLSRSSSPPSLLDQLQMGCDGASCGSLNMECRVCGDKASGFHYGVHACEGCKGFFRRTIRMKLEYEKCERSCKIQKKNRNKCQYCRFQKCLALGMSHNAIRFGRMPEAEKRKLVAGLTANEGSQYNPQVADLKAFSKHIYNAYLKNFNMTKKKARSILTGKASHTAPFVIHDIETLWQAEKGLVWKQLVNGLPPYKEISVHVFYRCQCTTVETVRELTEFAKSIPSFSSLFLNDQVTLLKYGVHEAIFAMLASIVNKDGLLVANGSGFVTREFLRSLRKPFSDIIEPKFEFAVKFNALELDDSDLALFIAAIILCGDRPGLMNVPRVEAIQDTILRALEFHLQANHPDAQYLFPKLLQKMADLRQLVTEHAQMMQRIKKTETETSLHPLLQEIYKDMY

[23] = target: Proto-oncogene tyrosine-protein kinase Src (Homo sapiens) (UniProt P12931); assay: Inhibition of recombinant full length C-terminal His-tagged human Src cytoplasmic domain expressed in baculovirus expression system at 1 uM by FRET assay relative to control; method in brief: as §1
[24] = target: Ephrin type-B receptor 3 (Homo sapiens) (UniProt P54753); assay: Inhibition of recombinant GST-tagged human EphB3 cytoplasmic domain expressed in baculovirus expression system at 1 uM by FRET assay relative to control; method in brief: as §3
Ephrin type-B receptor 3 (Homo sapiens), sequence (P54753 whole entry, the tested form may be a part): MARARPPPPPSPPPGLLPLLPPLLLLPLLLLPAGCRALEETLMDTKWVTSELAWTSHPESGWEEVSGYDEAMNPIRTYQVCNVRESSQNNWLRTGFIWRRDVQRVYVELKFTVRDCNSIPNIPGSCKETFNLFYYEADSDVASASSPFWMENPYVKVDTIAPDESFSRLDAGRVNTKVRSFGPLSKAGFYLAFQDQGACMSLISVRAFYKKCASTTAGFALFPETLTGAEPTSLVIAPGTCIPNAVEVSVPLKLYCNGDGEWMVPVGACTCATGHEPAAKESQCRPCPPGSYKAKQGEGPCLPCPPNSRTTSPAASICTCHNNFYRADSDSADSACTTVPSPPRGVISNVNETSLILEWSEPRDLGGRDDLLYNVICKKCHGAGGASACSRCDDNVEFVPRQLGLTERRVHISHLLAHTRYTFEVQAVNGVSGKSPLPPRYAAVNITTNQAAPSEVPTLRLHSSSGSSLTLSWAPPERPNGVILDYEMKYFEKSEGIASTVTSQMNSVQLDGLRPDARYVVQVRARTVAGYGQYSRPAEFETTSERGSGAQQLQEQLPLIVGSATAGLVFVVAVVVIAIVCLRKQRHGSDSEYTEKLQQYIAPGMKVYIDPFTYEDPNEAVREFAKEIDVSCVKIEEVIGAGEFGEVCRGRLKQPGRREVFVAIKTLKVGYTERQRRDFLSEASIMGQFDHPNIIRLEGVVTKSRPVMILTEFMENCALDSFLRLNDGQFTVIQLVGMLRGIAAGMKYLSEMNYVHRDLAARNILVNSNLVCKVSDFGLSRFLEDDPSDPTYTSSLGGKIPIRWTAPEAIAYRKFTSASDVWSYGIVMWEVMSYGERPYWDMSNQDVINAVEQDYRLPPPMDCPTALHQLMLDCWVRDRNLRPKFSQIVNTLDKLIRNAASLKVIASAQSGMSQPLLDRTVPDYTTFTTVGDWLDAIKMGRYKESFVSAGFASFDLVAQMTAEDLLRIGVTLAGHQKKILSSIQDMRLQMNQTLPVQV

[25] = target: Insulin-like growth factor 1 receptor (Homo sapiens) (UniProt P08069); assay: Inhibition of recombinant His-tagged human IGF1R cytoplasmic domain (960 to 1397 residues) expressed in baculovirus expression system at 1 uM by FRET relative to control; method in brief: as §3
[26] = target: Protein kinase C delta type (Homo sapiens) (UniProt Q05655); assay: Inhibition of recombinant full length human PKCdelta expressed in baculovirus expression system at 1 uM by FRET assay relative to control
[27] = target: 5-hydroxytryptamine receptor 2B (Homo sapiens) (UniProt P41595); assay: Binding affinity to 5HT2B receptor (unknown origin) receptor at 10 uM relative to control; method in brief: as §2
[28] = target: Serine/threonine-protein kinase TAO2 (Homo sapiens) (UniProt Q9UL54); assay: Inhibition of recombinant GST-tagged human TAO2 catalytic domain (1 to 314 residues) expressed in baculovirus expression system at 1 uM by FRET assay relative to control; method in brief: as §3
Serine/threonine-protein kinase TAO2 (Homo sapiens), sequence (Q9UL54 whole entry, the tested form may be a part): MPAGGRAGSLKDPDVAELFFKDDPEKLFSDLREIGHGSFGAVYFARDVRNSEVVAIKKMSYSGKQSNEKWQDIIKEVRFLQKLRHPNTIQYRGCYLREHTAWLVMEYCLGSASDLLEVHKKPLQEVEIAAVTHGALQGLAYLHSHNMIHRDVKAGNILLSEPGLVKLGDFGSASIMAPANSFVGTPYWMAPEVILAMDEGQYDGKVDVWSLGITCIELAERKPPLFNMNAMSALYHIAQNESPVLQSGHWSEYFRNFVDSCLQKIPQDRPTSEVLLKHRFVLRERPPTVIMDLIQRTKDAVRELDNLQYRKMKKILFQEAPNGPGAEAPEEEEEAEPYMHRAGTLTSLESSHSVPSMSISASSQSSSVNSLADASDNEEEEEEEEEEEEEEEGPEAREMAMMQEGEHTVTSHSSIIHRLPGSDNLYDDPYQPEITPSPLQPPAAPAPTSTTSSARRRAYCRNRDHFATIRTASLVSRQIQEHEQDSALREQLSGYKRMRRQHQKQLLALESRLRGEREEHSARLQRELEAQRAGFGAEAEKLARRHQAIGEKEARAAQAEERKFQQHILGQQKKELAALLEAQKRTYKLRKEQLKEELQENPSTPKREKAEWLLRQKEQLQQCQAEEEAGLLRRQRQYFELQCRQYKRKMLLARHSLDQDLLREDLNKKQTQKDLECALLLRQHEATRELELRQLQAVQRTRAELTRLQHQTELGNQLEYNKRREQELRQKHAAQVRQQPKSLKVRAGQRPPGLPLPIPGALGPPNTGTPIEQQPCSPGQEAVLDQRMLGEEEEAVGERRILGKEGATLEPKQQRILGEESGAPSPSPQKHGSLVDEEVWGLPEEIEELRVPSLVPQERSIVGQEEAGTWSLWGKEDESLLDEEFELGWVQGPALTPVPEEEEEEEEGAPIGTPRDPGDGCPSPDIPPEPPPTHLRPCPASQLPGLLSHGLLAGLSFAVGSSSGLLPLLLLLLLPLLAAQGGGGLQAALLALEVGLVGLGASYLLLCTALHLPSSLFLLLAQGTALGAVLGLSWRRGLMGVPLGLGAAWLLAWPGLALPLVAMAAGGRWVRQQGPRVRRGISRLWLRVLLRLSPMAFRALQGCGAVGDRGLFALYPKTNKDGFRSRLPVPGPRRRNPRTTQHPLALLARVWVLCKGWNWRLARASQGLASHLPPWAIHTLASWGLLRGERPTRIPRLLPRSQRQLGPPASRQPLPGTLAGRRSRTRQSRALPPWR

Structure (SMILES) | inhibition [1] [%] | Activity [2] [%] | inhibition [3] [%] | pIC50 [4] | inhibition [5] [%] | inhibition [6] [%] | inhibition [7] [%] | inhibition [8] [%] | inhibition [9] [%] | inhibition [10] [%] | inhibition [11] [%] | inhibition [12] [%] | inhibition [13] [%] | inhibition [14] [%] | inhibition [15] [%] | pIC50 [16] | Activity [17] [%] | inhibition [18] [%] | inhibition [19] [%] | inhibition [20] [%] | other results
CC(C)n1nc(-c2cnc(N)c(OC(F)(F)F)c2)cc1[C@H]1[C@@H]2CN(C3COC3)C[C@@H]21 | 4.9 | > 50 | 2.8 | 5.23 | 10.6 | 6.8 | 31.9 | 6.5 | 34.2 | -0.3 | 11.1 | 2.4 | 9.4 | -9.5 | -6.8 | 5.81 | > 50 | 10.8 | 21.9 | 15.7 | inhibition [21]: 13.5%; Activity [22]: > 50%; inhibition [23]: 23.8%; inhibition [24]: 4.6%; inhibition [25]: 9.3%; inhibition [26]: 0.9%; Activity [27]: > 50%; inhibition [28]: 0.6%
Nc1ncc(-c2cc([C@H]3[C@@H]4CN(C5COC5)C[C@@H]43)n(CC3CC3)n2)cc1C(F)(F)F | 7.1 | > 50 | 11.1 | 5.46 | 1.6 | 14.8 | 32.2 | -2.4 | 41.4 | 1.1 | 10.4 | 2.8 | 5.3 | -7.7 | 2.9 | 6.42 | > 50 | 18.4 | 24.6 | 20.6 | inhibition [21]: 30.8%; Activity [22]: > 50%; inhibition [23]: 22%; inhibition [24]: 10%; inhibition [25]: 13.8%; inhibition [26]: -0.7%; Activity [27]: > 50%; inhibition [28]: -3.9%
